pIC50: −log10 of the molar value.

Data set [1] can be described thus: AUC in C57/BL6 mouse at 3 mg/kg, po measured up to 24 hrs by LC-MS/MS analysis. The arrangement: dose 3 mg/kg, time < 24 hr, route oral. The conditions noted are these: in vivo. The class given is ADME, organism-based. A digest of the protocol: (§1)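 Mouse PK, composite design, n = 3 per time point, mean values. Dosed 3 mg/kg po in 1% Tween 80 + 99% (0.5%) methyl cellulose in water; 1 mg/kg iv in 5% NMP + 5% solutol + 90% normal saline for bioavailability reference.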

Data set [2] can be described thus: Half life in C57/BL6 mouse at 3 mg/kg, po measured up to 24 hrs by LC-MS/MS analysis. It is filed as ADME, organism-based. The conditions noted are these: in vivo. A digest of the protocol:
as §1

Data set [3] in a line: Oral bioavailability in C57/BL6 mouse at 3 mg/kg measured up to 24 hrs by LC-MS/MS analysis. It is filed as ADME, organism-based. The conditions noted are these: in vivo. A digest of the protocol:
as §1

The target of data set [4] is T1, NACHT, LRR and PYD domains-containing protein 3 (Homo sapiens, UniProt Q96P20). Kind of data set: Inhibition of NLRP3 inflammasome activation in LPS-primed human THP1 cells assessed as reduction in IL-1beta level preincubated for 1 hr followed by addition of ATP and nigericin further incubated for 1 hrs and measured post ATP addition 1 hr by ELISA method. The class given is cell-based, THP-1. Background: ELISA stands for enzyme-linked immunosorbent assay.
T1 sequence (Q96P20 whole entry, the tested form may be a part): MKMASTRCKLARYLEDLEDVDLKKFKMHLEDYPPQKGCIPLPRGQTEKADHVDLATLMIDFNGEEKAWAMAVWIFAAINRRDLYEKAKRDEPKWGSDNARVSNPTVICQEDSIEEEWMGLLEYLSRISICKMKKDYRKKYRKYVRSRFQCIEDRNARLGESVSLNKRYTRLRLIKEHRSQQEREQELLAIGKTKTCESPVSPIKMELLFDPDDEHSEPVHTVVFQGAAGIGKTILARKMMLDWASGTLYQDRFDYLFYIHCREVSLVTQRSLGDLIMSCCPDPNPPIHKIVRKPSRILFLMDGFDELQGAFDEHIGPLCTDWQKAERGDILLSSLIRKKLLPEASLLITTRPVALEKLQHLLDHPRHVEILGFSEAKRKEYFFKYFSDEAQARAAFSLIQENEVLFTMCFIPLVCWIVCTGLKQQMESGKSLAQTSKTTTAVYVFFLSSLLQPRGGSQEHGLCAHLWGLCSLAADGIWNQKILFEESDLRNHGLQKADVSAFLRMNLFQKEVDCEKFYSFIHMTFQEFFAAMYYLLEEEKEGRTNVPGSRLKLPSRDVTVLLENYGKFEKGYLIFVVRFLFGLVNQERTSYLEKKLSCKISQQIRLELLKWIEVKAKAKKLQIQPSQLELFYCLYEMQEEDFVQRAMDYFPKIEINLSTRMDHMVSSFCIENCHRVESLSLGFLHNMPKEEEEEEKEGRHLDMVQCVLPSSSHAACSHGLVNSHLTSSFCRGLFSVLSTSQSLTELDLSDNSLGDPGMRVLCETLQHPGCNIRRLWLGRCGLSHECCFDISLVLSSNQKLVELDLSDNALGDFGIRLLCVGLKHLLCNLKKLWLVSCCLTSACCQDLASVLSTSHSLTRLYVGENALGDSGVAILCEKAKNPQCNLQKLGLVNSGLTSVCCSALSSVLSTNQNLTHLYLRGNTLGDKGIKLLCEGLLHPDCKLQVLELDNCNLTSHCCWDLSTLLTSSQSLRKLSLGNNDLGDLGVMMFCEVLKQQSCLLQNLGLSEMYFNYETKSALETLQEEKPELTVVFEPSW

Data set [5] deals with T1, NACHT, LRR and PYD domains-containing protein 3. Kind of data set: Inhibition of NLRP3 inflammasome activation in LPS-primed human THP1 cells assessed as reduction in IL-1beta level at 1 uM preincubated for 1 hr followed by addition of ATP and nigericin further incubated for 1 hrs and measured post ATP addition 1 hr by ELISA method relative to control. The class given is cell-based. The conditions noted are these: THP-1.

For data set [6], the system named is Mus musculus. Description: Inhibition of LPS-induced serum IL-1beta production in C57/BL6 mouse at 10 mg/kg, po post-challenge with LPS for 2 hrs followed by ATP-challenge and measured after 30 mins by ELISA method relative to control. It is filed as functional. A digest of the protocol: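 Acute LPS+ATP challenge model in female C57BL/6 mice, n = 6/group; single oral dose 10 mg/kg in 1% Tween 80 and 99% methyl cellulose (0.5%); IL-1β compared with vehicle control; error bars SEM.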

What is called AUC is the area under the concentration-time curve, a measure of exposure. For orientation: half-life means the time needed for the level to fall by half in the phase considered. The low end stands for rapid decline, the high end for slow decline. In general, bioavailability refers to dose-corrected exposure relative to a reference, in per cent. The low end stands for poor availability, the high end for good availability. Regarding `N#CN=S(=O)(NC(=O)Nc1c2c(cc3c1CCC3)CCC2)c1cccnc1` (stereo unspecified), the exposure (AUC) at 24 h in data set [1] turned out to be 1280 ng·h/mL. Moreover, the half-life in data set [2] was 1.66 h. In addition, the bioavailability in data set [3] turned out to be 24%.
One may read the pIC50 as −log10 of the IC50, conventionally taken in molar units. For the compound `CC(=O)N=S(=O)(NC(=O)Nc1c2c(cc3c1CCC3)CCC2)c1ccc(C)cc1` (stereo unspecified), the negative logarithm of the IC50 (pIC50) in data set [4] was under 6.00.
As for `Cc1ccc(S(=O)(=O)NC(=O)C(=O)c2c3c(cc4c2CCC4)CCC3)cc1`, the pIC50 in data set [4] was under 6.00.
Still for that read-out and setting: to `Cc1ccc(S(=O)(=O)Nc2c(Nc3c4c(cc5c3CCC5)CCC4)c(=O)c2=O)cc1` belongs under 6.00.
In general, inhibition refers to the change of the read-out against control, counted positive when it falls. For `N#CC(NC(=O)Nc1c2c(cc3c1CCC3)CCC2)c1ccccc1` (stereo unspecified), the pIC50 in data set [4] was under 6.00. For the same compound, in data set [5], the inhibition was under 50%.
Regarding `CN=S(=O)(NC(=O)Nc1c2c(cc3c1CCC3)CCC2)c1ccc(C)cc1` (stereo unspecified), the pIC50 in data set [4] was under 6.00.
Regarding `Cc1ccc(S(=O)(=O)N/C(=N\C#N)Nc2c3c(cc4c2CCC4)CCC3)cc1`, the pIC50 in data set [4] is under 6.00.
On to `CON=S(=O)(NC(=O)Nc1c2c(cc3c1CCC3)CCC2)c1ccc(C)cc1` (stereo unspecified), for which the pIC50 in data set [4] was under 6.00.
In the case of `O=C(Nc1c2c(cc3c1CCC3)CCC2)NC(c1ccccc1)C(F)(F)F` (stereo unspecified), the negative logarithm of the IC50 (pIC50) in data set [4] is under 6.00. The inhibition in data set [5] was under 50%.
By inhibition in vivo is commonly meant how much of the control response was suppressed. The low end stands for a response near the control, the high end for a response far below the control. In turn, `Cc1ccc(S(=O)(=NC#N)NC(=O)Nc2c3c(cc4c2CCC4)CCC3)cc1` (stereo unspecified) gave an AUC at 24 h in data set [1] of 4200 ng·h/mL. This compound gave a half-life in data set [2] of 2.91 h. In addition, in data set [3], the bioavailability is 56%. This compound also registered an inhibition in vivo at 10 mg/kg in data set [6] of 44%.
Take `Cc1ccc(S(=O)(=NC(N)=O)NC(=O)Nc2c3c(cc4c2CCC4)CCC3)cc1` (stereo unspecified): the pIC50 in data set [4] is under 6.00.
In data set [1], `Cc1ccc(S(=O)(=NC#N)NC(=O)Nc2c3c(cc4c2CCC4)CCC3)cc1F` (stereo unspecified) came in with an AUC at 24 h of 3200 ng·h/mL. Moreover, the half-life in data set [2] is 2.38 h. The compound further had a bioavailability in data set [3] of 59%. In addition, the inhibition in vivo at 10 mg/kg in data set [6] came to 50%.
In the case of `Cc1ccc(S(=O)(=O)NC(=O)C(=O)Nc2c3c(cc4c2CCC4)CCC3)cc1`, in data set [4], the pIC50 is under 6.00.
Same read-out and setting: to `Cc1ccc(S(=O)(=Nc2ccc(F)cc2)NC(=O)Nc2c3c(cc4c2CCC4)CCC3)cc1` (stereo unspecified) belongs under 6.00.
For the compound `N#CN=S(=O)(NC(=O)Nc1c2c(cc3c1CCC3)CCC2)c1ccccn1` (stereo unspecified), the area under the curve (AUC) at 24 h in data set [1] is 8200 ng·h/mL. For the same compound, in data set [2], the half-life is 5.2 h. The compound further had a bioavailability in data set [3] of 97%. This compound displayed an inhibition in vivo at 10 mg/kg in data set [6] of 57%.
Compound `N#CN=S(=O)(NC(=O)Nc1c2c(cc3c1CCC3)CCC2)c1cccc(C#N)c1` (stereo unspecified) returned an AUC at 24 h in data set [1] of 1200 ng·h/mL. Moreover, the half-life in data set [2] was 1.13 h. In data set [3], this compound yielded a bioavailability of 40%.
Consider `Cc1ccc(S(=O)(=O)NC(=O)C(O)c2c3c(cc4c2CCC4)CCC3)cc1` (stereo unspecified), for which, in data set [4], the negative-log IC50 (pIC50) was under 6.00.
On the same count and under the same terms, to `Cc1ccc(S(=O)(=O)NS(=O)(=O)Nc2c3c(cc4c2CCC4)CCC3)cc1` belongs under 6.00; to `O=C(Nc1c2c(cc3c1CCC3)CCC2)NC1(c2ccccc2)COC1`, under 6.00.
Compound `N#CN=S(=O)(NC(=O)Nc1c2c(cc3c1CCC3)CCC2)c1ccc(C#N)cc1` (stereo unspecified) returned an AUC at 24 h in data set [1] of 800 ng·h/mL. The same compound had a half-life in data set [2] of 1.03 h. This compound gave a bioavailability in data set [3] of 27%.
Regarding `Cc1ccc(S(=O)(=NCC(F)(F)F)NC(=O)Nc2c3c(cc4c2CCC4)CCC3)cc1` (stereo unspecified), the pIC50 in data set [4] was under 6.00.
Turning to `Cc1ccc(S(=O)(=O)NC(=O)Cc2c3c(cc4c2CCC4)CCC3)cc1`, in data set [4], the pIC50 was under 6.00.
Regarding `CCOC(=O)N=S(=O)(NC(=O)Nc1c2c(cc3c1CCC3)CCC2)c1ccc(C)cc1` (stereo unspecified), the negative-log IC50 (pIC50) in data set [4] was under 6.00.
On the same count and under the same terms, the figure for `Cc1ccc(S(=O)(=Nc2ccn[nH]2)NC(=O)Nc2c3c(cc4c2CCC4)CCC3)cc1` (stereo unspecified) is under 6.00.

Source of the values: ChEMBL document CHEMBL4602705, “Discovery of N-Cyano-sulfoximineurea Derivatives as Potent and Orally Bioavailable NLRP3 Inflammasome Inhibitors” (ACS Med Chem Lett, 2020).
